Measurements from ChEMBL document CHEMBL3286281, “Amino derivatives of glycyrrhetinic acid as potential inhibitors of cholinesterases” (Bioorg Med Chem, 2014).

Tests used:
[1] = Selectivity ratio of Ki for Electrophorus electricus AChE to Ki for equine serum BChE
Procedure, shortened: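 Ki from Ellman kinetics at pH 8.0 and 30 °C after 20 min enzyme–inhibitor–DTNB preincubation. Inhibitor at several concentrations plus a water blank; ATChI or BTChI at 0.9375, 0.625, 0.325 and 0.1875 mM. A415 read every 1 min for 30 min, in triplicate. Ki from Lineweaver-Burk, Dixon and Cornish-Bowden plots; F = Ki(AChE)/Ki(BChE).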

[2] = target: Cholinesterase (Equus caballus) (UniProt P81908); assay: Inhibition of equine serum BChE using butyrylthiocholine iodide as substrate at 50 uM after 20 mins measured for 1 min interval for 30 mins by Ellman's method
Sequence of Cholinesterase (Equus caballus) (P81908 whole entry): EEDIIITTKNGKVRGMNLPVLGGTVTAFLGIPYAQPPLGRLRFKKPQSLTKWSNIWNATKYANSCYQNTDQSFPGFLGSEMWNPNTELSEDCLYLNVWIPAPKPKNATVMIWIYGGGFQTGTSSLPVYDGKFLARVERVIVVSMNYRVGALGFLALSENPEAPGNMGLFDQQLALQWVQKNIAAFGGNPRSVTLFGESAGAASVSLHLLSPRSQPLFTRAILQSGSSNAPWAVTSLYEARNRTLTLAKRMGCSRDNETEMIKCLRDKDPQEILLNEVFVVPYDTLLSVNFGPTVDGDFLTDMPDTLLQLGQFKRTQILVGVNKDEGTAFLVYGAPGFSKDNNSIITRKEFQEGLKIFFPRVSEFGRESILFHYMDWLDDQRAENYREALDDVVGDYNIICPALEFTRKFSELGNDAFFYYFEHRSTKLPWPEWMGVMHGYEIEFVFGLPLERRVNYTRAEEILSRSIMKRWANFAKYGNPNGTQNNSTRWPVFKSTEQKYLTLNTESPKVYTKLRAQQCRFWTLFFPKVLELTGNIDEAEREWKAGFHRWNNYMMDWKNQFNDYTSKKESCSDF
Procedure, shortened: (§1)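 Ellman assay in 50 mM Tris-HCl pH 8.0. Enzyme was preincubated with DTNB (3 mM stock) and compound at 30 °C for 20 min. Reaction started with ATChI for AChE or BTChI for BChE. Absorbance at 415 nm was read at 30 °C every 1 min for 30 min. Triplicates.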

[3] = Cytotoxicity against mouse NIH/3T3 cells after 96 hrs by sulforhodamine-B assay; format: cell-based; settings: NIH3T3, 96 h
Procedure, shortened: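 NIH 3T3 murine embryonic fibroblasts grown as monolayers in RPMI 1640 with 10% heat-inactivated FBS and penicillin/streptomycin, 37 °C, 5% CO2. Cells seeded, then exposed after 24 h to serial dilutions (0-30 μM) for 96 h, DMSO or DMF ≤0.5%. Fixed with 10% TCA at 4 °C, stained with 0.4% SRB, dye solubilized in 10 mM Tris base, absorbance read at 570 nm. Survival relative to untreated controls gave IC50. Triplicate.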

[4] = target: Acetylcholinesterase (Electrophorus electricus) (UniProt O42275); assay: Inhibition of Electrophorus electricus AChE using acetylthiocholine iodide as substrate at 50 uM after 20 mins measured for 1 min interval for 30 mins by Ellman's method; procedure, shortened: as §1
Sequence of Acetylcholinesterase (Electrophorus electricus) (O42275 24-633 limits assumed): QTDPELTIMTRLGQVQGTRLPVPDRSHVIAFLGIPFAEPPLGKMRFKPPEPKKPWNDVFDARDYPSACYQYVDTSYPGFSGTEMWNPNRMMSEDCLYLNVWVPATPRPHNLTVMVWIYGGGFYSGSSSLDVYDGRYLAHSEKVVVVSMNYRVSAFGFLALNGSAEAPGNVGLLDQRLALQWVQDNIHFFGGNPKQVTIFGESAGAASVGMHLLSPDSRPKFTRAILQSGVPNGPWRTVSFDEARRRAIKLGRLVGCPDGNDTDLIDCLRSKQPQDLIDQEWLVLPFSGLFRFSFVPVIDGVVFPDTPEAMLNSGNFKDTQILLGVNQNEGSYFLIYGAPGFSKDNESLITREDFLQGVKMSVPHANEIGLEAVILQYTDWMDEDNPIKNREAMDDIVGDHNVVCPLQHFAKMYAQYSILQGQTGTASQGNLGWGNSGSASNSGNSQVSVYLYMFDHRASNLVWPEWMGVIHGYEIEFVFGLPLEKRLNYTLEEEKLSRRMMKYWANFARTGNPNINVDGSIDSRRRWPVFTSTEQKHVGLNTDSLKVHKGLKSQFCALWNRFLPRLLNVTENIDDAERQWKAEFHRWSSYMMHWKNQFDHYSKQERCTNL

Acetylcholinesterase = Acetylcholinesterase (Electrophorus electricus, UniProt O42275); assay: Inhibition of Electrophorus electricus AChE using acetylthiocholine iodide as substrate after 20 mins measured for 1 min interval for 30 mins by Ellman's method
Sequence of Acetylcholinesterase (O42275 whole entry): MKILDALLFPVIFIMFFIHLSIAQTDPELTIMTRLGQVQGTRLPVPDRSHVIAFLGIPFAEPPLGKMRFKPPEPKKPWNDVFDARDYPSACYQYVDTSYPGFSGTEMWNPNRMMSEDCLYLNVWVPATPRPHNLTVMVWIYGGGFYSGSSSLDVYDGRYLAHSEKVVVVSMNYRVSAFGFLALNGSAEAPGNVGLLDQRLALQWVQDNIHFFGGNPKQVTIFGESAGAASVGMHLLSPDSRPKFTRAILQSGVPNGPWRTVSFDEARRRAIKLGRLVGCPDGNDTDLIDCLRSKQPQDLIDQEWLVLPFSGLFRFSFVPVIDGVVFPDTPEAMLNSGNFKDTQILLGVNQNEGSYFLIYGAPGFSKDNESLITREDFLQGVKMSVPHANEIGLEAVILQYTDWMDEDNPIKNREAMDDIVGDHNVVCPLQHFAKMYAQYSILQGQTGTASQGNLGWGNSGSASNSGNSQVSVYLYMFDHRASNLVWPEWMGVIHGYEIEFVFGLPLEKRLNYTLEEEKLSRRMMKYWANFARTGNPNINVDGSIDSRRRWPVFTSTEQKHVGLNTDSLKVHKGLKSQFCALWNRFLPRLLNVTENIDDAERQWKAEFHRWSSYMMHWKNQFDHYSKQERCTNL

[5] = target: Carbonic anhydrase 2 (Bos taurus) (UniProt P00921); assay: Inhibition of bovine erythrocytes carbonic anhydrase 2 at 50 uM
Sequence of Carbonic anhydrase 2 (Bos taurus) (P00921 2-260 limits assumed): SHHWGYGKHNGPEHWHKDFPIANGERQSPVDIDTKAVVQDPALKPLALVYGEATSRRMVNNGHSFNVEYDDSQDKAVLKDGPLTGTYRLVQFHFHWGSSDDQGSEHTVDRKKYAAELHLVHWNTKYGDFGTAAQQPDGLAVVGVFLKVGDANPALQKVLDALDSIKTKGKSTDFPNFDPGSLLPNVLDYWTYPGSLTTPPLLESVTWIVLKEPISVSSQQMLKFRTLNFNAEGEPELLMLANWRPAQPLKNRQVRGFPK
Procedure, shortened: (§2)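 Enzyme (bovine erythrocyte carbonic anhydrase II or Candida antarctica lipase) in 50 mM Tris-HCl pH 8.0 preincubated with compound for 20 min at 37 °C. Reaction started with 4-nitrophenyl acetate substrate. Absorbance at 415 nm followed each minute for 10 min at 37 °C, in duplicate. Relative inhibition taken as the slope ratio, compound over blank, over the linear range.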

Cholinesterase = Cholinesterase (Equus caballus, UniProt P81908); assay: Inhibition of equine serum BChE using butyrylthiocholine iodide as substrate after 20 mins measured for 1 min interval for 30 mins by Ellman's method
Sequence of Cholinesterase (P81908 whole entry): as the sequence (P81908 whole entry) above

Candida antarctica [6] = assay: Inhibition of Candida antarctica lipase at 50 uM; procedure, shortened: as §2
Papain (Carica papaya) [7] = target: T1, Papain (Carica papaya) (UniProt P00784); assay: Inhibition of Carica papaya papain at 50 uM
T1 sequence (whole entry): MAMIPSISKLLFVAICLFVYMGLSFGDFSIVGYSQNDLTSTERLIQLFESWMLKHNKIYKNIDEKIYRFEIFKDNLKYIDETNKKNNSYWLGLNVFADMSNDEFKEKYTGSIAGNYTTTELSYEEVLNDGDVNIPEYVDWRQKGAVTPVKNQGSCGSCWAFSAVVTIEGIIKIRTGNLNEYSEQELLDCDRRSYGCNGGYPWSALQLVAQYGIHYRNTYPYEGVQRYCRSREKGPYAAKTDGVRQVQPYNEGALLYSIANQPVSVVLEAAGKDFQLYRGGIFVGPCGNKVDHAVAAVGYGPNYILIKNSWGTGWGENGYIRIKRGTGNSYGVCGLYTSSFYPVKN
Procedure, shortened: (§3)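 Carica papaya papain in 50 mM Tris-HCl pH 6.2 preincubated with compound for 20 min at 37 °C. Reaction started with 4-nitrophenyl acetate. Absorbance at 415 nm read each minute for 10 min at 37 °C, in duplicate. Relative inhibition calculated as the ratio of slopes, compound versus blank, over the linear range.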

Papain (Carica papaya) [8] = target: T1, Papain (Carica papaya); assay: Inhibition of Carica papaya papain at 10 uM; procedure, shortened: as §3
[9] = target: Acetylcholinesterase (Electrophorus electricus) (UniProt O42275); assay: Inhibition of Electrophorus electricus AChE using acetylthiocholine iodide as substrate at 10 uM after 20 mins measured for 1 min interval for 30 mins by Ellman's method; procedure, shortened: as §1
[10] = target: Carbonic anhydrase 2 (Bos taurus) (UniProt P00921); assay: Inhibition of bovine erythrocytes carbonic anhydrase 2 at 10 uM; procedure, shortened: as §2
Candida antarctica [11] = assay: Inhibition of Candida antarctica lipase at 10 uM; procedure, shortened: as §2
[12] = target: Cholinesterase (Equus caballus) (UniProt P81908); assay: Inhibition of equine serum BChE using butyrylthiocholine iodide as substrate at 10 uM after 20 mins measured for 1 min interval for 30 mins by Ellman's method; procedure, shortened: as §1

Question: For CC1(C)[C@@H](O)CC[C@]2(C)[C@H]3C(=O)C=C4[C@@H]5C[C@@](C)(C(=O)OCCCCCCBr)CC[C@]5(C)CC[C@@]4(C)[C@]3(C)CC[C@@H]12, which Ratio Ki [1] is on record?
Answer: Its Ratio Ki is under 0.13.

Question: And the inhibition [2]?
Answer: Its inhibition is 30%.

Question: And the IC50 [3]?
Answer: Its IC50 is over 30 µM.

Question: What about the inhibition [4] of the same compound?
Answer: The inhibition was 43%.

Question: What about the Ki (Acetylcholinesterase) of the same compound?
Answer: The Ki was 13 µM.

Question: And the inhibition [5]?
Answer: The inhibition was 0%.

Question: And the Ki (Cholinesterase)?
Answer: The Ki was over 100 µM.

Question: What about the inhibition (Candida antarctica [6]) of the same compound?
Answer: Its inhibition is 45%.

Question: And the inhibition (Papain (Carica papaya) [7])?
Answer: Its inhibition is 0%.

Question: Which inhibition (Papain (Carica papaya) [8]) does the source give for CC1(C)[C@@H](O)CC[C@]2(C)[C@H]3C(=O)C=C4[C@@H]5C[C@@](C)(C(=O)On6nnc7ccccc76)CC[C@]5(C)CC[C@@]4(C)[C@]3(C)CC[C@@H]12 here?
Answer: The inhibition was 0%.

Question: And the inhibition [9]?
Answer: The inhibition was 49%.

Question: What about the Ratio Ki [1] of the same compound?
Answer: The Ratio Ki was over 2.04.

Question: What about the inhibition [10] of the same compound?
Answer: The inhibition was 27%.

Question: And the IC50 [3]?
Answer: The IC50 was over 30 µM.

Question: And the inhibition (Candida antarctica [11])?
Answer: Its inhibition is 32%.

Question: What about the Ki (Acetylcholinesterase) of the same compound?
Answer: The Ki was over 20 µM.

Question: And the Ki (Cholinesterase)?
Answer: The Ki was 9.81 µM.

Question: And the inhibition [12]?
Answer: Its inhibition is 68%.

Question: For COC(=O)[C@@]1(C)CC[C@]2(C)CC[C@]3(C)C(=CC(=O)[C@@H]4[C@@]5(C)CC[C@H](OC(=O)[C@@H](N)CCN)C(C)(C)[C@@H]5CC[C@]43C)[C@@H]2C1, which Ratio Ki [1] is on record?
Answer: The Ratio Ki was under 0.19.

Question: And the inhibition [2]?
Answer: Its inhibition is 16%.

Question: And the IC50 [3]?
Answer: Its IC50 is 3.05 µM.

Question: What about the inhibition [4] of the same compound?
Answer: Its inhibition is 68%.

Question: And the Ki (Acetylcholinesterase)?
Answer: Its Ki is 18.7 µM.

Question: And the inhibition [5]?
Answer: Its inhibition is 0%.

Question: And the Ki (Cholinesterase)?
Answer: Its Ki is over 100 µM.

Question: What about the inhibition (Candida antarctica [6]) of the same compound?
Answer: Its inhibition is 38%.

Question: And the inhibition (Papain (Carica papaya) [7])?
Answer: Its inhibition is 0%.

Question: Which Ratio Ki [1] does the source give for COC(=O)[C@@]1(C)CC[C@]2(C)CC[C@]3(C)C(=CC(=O)[C@@H]4[C@@]5(C)CC[C@H](OC(=O)[C@@H](N)CCC(=O)OCc6ccccc6)C(C)(C)[C@@H]5CC[C@]43C)[C@@H]2C1 here?
Answer: Its Ratio Ki is under 0.16.

Question: What about the inhibition [2] of the same compound?
Answer: The inhibition was 16%.

Question: What about the IC50 [3] of the same compound?
Answer: The IC50 was over 30 µM.

Question: And the inhibition [4]?
Answer: The inhibition was 58%.

Question: And the Ki (Acetylcholinesterase)?
Answer: Its Ki is 16.1 µM.

Question: What about the inhibition [5] of the same compound?
Answer: Its inhibition is 15%.

Question: What about the Ki (Cholinesterase) of the same compound?
Answer: Its Ki is over 100 µM.

Question: What about the inhibition (Candida antarctica [6]) of the same compound?
Answer: Its inhibition is 51%.

Question: What about the inhibition (Papain (Carica papaya) [7]) of the same compound?
Answer: The inhibition was 0%.

Question: With CC1(C)[C@@H](O)CC[C@]2(C)[C@H]3C(=O)C=C4[C@@H]5C[C@@](C)(C(=O)NCCCN)CC[C@]5(C)CC[C@@]4(C)[C@]3(C)CC[C@@H]12 as the compound, how does the Ratio Ki [1] read?
Answer: The Ratio Ki was over 18.4.

Question: And the inhibition [2]?
Answer: Its inhibition is 79%.

Question: What about the IC50 [3] of the same compound?
Answer: Its IC50 is over 30 µM.

Question: What about the inhibition [4] of the same compound?
Answer: Its inhibition is 35%.

Question: And the Ki (Acetylcholinesterase)?
Answer: Its Ki is over 100 µM.

Question: And the inhibition [5]?
Answer: The inhibition was 0%.

Question: What about the Ki (Cholinesterase) of the same compound?
Answer: The Ki was 5.43 µM.

Question: And the inhibition (Candida antarctica [6])?
Answer: The inhibition was 51%.

Question: What about the inhibition (Papain (Carica papaya) [7]) of the same compound?
Answer: Its inhibition is 0%.
